In general, IC50 refers to the midpoint of a concentration-inhibition curve.

In ChEMBL document CHEMBL1127797, “Synthesis of oxadiazolidinedione derivatives as quisqualic acid analogues and their evaluation at a quisqualate-sensitized site in the rat hippocampus” (J Med Chem, 1994) one finds IC50 data, which are given here for nine compounds.

What all share (details): pyramidal neuron
Assay [1] can be described thus: Ability to directly depolarize CA1 pyramidal neurons of rat hyppocampal slices before exposure to quisqualic acid. It is filed as functional, cell-based. The method, boiled down: (§1)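 Transverse hippocampal slices (500 μM as printed) from 25-60 day old male Sprague-Dawley rats, preincubated 20-30 min in high Mg2+/low Ca2+ medium, held at 28 °C. Submerged in microperfusion chamber at 34 °C, 95% O2/5% CO2. Schaffer collateral stimulation, stratum radiatum recording of peak field potential amplitude. IC50 (50% inhibition) interpolated from concentration-response data, mean of four experiments; measured before and after 5 min 20 μM quisqualic acid, then after 10 min 2 mM L-α-AA reversal.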

Assay [2] is described as follows: Sensitization of CA1 pyramidal neurons to depolarizations by L-AP6 after exposure to quisqualic acid. It is filed as functional, cell-based, Rattus norvegicus.
Assay [3] can be described thus: Sensitization of CA1 pyramidal neurons to depolarizations by L-AP6 before exposure to quisqualic acid. It is filed as functional, cell-based, Rattus norvegicus. The method, boiled down: (§2)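 Rat (male Sprague-Dawley, 25-60 days) hippocampal slices, submerged, 34 °C, 95% O2/5% CO2; Schaffer collateral stimulation with stratum radiatum CA1 field potential recording. L-AP6 IC50 for 50% inhibition of peak amplitude interpolated from concentration-response curves, mean of four experiments; determined before and after slice exposure to sensitizing agent in place of quisqualic acid, then after 2 mM L-α-AA reversal.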

The nature of assay [4]: Ability to directly depolarize CA1 pyramidal neurons of rat hyppocampal slices after exposure to quisqualic acid. It is filed as functional, cell-based. The method, boiled down: as §1
The nature of assay [5]: Sensitization of CA1 pyramidal neurons to depolarizations by L-AP6 after reversal with L-alpha-AA. It is filed as functional, cell-based, Rattus norvegicus. The method, boiled down:
as §2

The nature of assay [6]: Ability to directly depolarize CA1 pyramidal neurons of rat hyppocampal slices after reversal with L-alpha-AA. It is filed as functional, cell-based. The method, boiled down:
as §1

Assay [7] can be described thus: sensitization of CA1 pyramidal neurons by 2 to depolarizations by L-AP4, L-AP5 and L-AP6 after reversal with L-alpha-AA. It is filed as functional, cell-based, Rattus norvegicus. The method, boiled down:
(§3)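 Rat hippocampal slices were submerged at 34 °C under 95% O2/5% CO2. Stimulating and recording electrodes sat in CA1 stratum radiatum to record extracellular synaptic field potentials. IC50 of L-AP4, L-AP5 and L-AP6 was measured three times: before, after 20 min exposure to 20 mM test compound in place of quisqualic acid, and after 20 min 2 mM L-α-AA.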

A short description of assay [8]: sensitization of CA1 pyramidal neurons by 2 to depolarizations by L-AP4, L-AP5 and L-AP6 before exposure to quisqualic acid. It is filed as functional, cell-based, Rattus norvegicus. The method, boiled down:
as §3

The nature of assay [9]: sensitization of CA1 pyramidal neurons by 2 to depolarizations by L-AP4,L-AP5 and L-AP6 after exposure to quisqualic acid. It is filed as functional, cell-based, Rattus norvegicus. The method, boiled down:
as §3

The nature of assay [10]: sensitization of CA1 pyramidal neurons to depolarizations by L-AP6 after exposure to quisqualic acid. It is filed as functional, cell-based, Rattus norvegicus. The method, boiled down:
(§4)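 Male Sprague-Dawley rat (25-60 day) hippocampal slices were perfused at 34 °C. Schaffer collaterals were stimulated with field potential recording in CA1 stratum radiatum. L-AP6 concentration-response curves were run before and after exposure to test compound substituted for quisqualic acid, then after 10 min 2 mM L-α-AA. IC50 for 50% peak-amplitude inhibition was interpolated.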

Assay [11] is described as follows: ability to directly depolarize CA1 pyramidal neurons of rat hyppocampal slices after exposure to quisqualic acid. It is filed as functional, cell-based. The method, boiled down: (§5)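 Transverse hippocampal slices from 25-60 day old male Sprague-Dawley rats, preincubated 20-30 min in high Mg2+/low Ca2+ medium. Submerged at 34 °C under 95% O2/5% CO2. Schaffer collaterals stimulated; field potential peak amplitude recorded in CA1 stratum radiatum. Concentration-response curves run before, after 5 min 20 μM quisqualic acid, and after 10 min 2 mM L-α-AA reversal. IC50 interpolated; mean of four experiments.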

Assay [12] in a line: ability to directly depolarize CA1 pyramidal neurons of rat hyppocampal slices after reversal with L-alpha-AA. It is filed as functional, cell-based. The method, boiled down:
as §5

Assay [13] in a line: ability to directly depolarize CA1 pyramidal neurons of rat hyppocampal slices before exposure to quisqualic acid. It is filed as functional, cell-based. The method, boiled down:
as §5

Assay [14] can be described thus: sensitization of CA1 pyramidal neurons to depolarizations by L-AP6 after reversal with L-alpha-AA. It is filed as functional, cell-based, Rattus norvegicus. The method, boiled down: as §4
The nature of assay [15]: sensitization of CA1 pyramidal neurons to depolarizations by L-AP6 before exposure to quisqualic acid. It is filed as functional, cell-based, Rattus norvegicus. The method, boiled down: as §4

Some results are limits rather than exact numbers.

For `O=C(O)[C@@H]1C[C@H](n2oc(=O)[nH]c2=O)CN1`, the IC50 in assay [1] was 0.015 mM; in assay [2] it was more than 10 mM; in [3], more than 10 mM; in assay [4], 0.014 mM.

As for `O=C(O)CCn1oc(=O)[nH]c1=O`, the IC50 in assay [1], in [2], in assay [3] and in [4] was more than 10 mM throughout.

In the case of `O=C(O)[C@@H]1C[C@@H](n2oc(=O)[nH]c2=O)CN1`, the IC50 in [1] was 1 mM; in assay [2] it was 0.78 mM; in assay [5], more than 10 mM; in [3] it was more than 10 mM; in assay [4] it was 0.53 mM; in assay [6] it was 1.1 mM.

As for `NC(CCCP(=O)(O)O)C(=O)O` (centres undefined), the IC50 was determined as 2.2 mM in [7], 2.3 mM in assay [8] and 0.31 mM in assay [9].

Consider `NC(CCCCP(=O)(O)O)C(=O)O` (centres undefined), for which the values for the IC50 in assay [7], in assay [8] and in assay [10] were 12 mM, 11 mM and 0.17 mM, respectively.

Take `N[C@@H](CCP(=O)(O)O)C(=O)O`: the IC50 in assay [7] turned out to be 1.7 mM; in assay [8], 1.5 mM; in assay [9] it was 0.26 mM.

For the compound `N[C@@H](Cn1oc(=O)[nH]c1=O)C(=O)O` [QUISQUALATE], the IC50 was 0.004 mM in assay [11]; 0.026 mM in assay [12]; 0.007 mM in assay [13]; 0.04 mM in assay [10]; 1.9 mM in assay [14]; more than 10 mM in [15].

Take `NCCn1oc(=O)[nH]c1=O`: the half-inhibitory concentration (IC50) in [1] was 5.4 mM; in [2], more than 10 mM; in assay [3], more than 10 mM; in assay [4], 3.8 mM.

For `N[C@@H](CCn1oc(=O)[nH]c1=O)C(=O)O`, the IC50 amounted to 0.0055 mM in [11]; 0.02 mM in assay [12]; 0.0098 mM in assay [13]; 0.17 mM in [10]; 12 mM in [14]; 11 mM in assay [15].
